Experimental findings from ChEMBL document CHEMBL3804768, “Structure-Activity Relationship Studies of Mitogen Activated Protein Kinase Interacting Kinase (MNK) 1 and 2 and BCR-ABL1 Inhibitors Targeting Chronic Myeloid Leukemic Cells” (J Med Chem, 2016) are described below.

Data set [1] concerns K562. Briefly: Antiproliferative activity against human K562 cells over expressing eIF4E after 48 hrs by Cell-Titer-Glo luminescent cell viability assay. The class given is functional. The settings on record: K562, 48 h. A digest of the protocol: (§1)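 Cells seeded at 5000 per well in growth medium, exposed to serial doses from 0.003 μM to 50 μM for 48 h at 37 °C, 5% CO2. Viability was read by CellTiter-Glo luminescence and GI50 taken from the dose-response curve. Dose response was run in triplicate and the curve repeated twice. K562 eIF4E-overexpressing cells were cultured in RPMI with 10% FBS.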

Data set [2] has as its system K562. Briefly: Antiproliferative activity against human K562 cells after 48 hrs by Cell-Titer-Glo luminescent cell viability assay. The class given is functional. The settings on record: K562, 48 h. A digest of the protocol: as §1
Data set [3] in a line: Oral bioavailability in CD1 mouse at 50 mg/kg. The class given is ADME, organism-based. The settings on record: in vivo.
Another data set addresses Cytochrome P450 3A4 (Homo sapiens, UniProt P08684). Briefly: Inhibition of CYP3A4 (unknown origin). The class given is ADME.
Data set [4] concerns the target Fibroblast growth factor receptor 2 (Homo sapiens, UniProt P21802). The experiment in a line: Inhibition of human recombinant FGFR2 expressed in sf21 cells using Poly(Glu:Tyr) as substrate in presence of [gamma32P]ATP.
The nature of data set [5]: Thermodynamic solubility in pH 4 pION buffer at 500 uM incubated for 18 hrs by UV-spectrophotometry. It is filed as physicochemical. The settings on record: read-out: Therm_solubility.
Data set [6] deals with Mast/stem cell growth factor receptor Kit (Homo sapiens, UniProt P10721). Briefly: Inhibition of human recombinant c-KIT expressed in insect cells using Poly(Glu:Tyr) as substrate in presence of [gamma32P]ATP.
Data set [7] is described as follows: Plasma protein binding in human. The class given is ADME, cell-free. The settings on record: read-out: PPB (converted).
In a further data set the target is Bcr/Abl fusion protein (Homo sapiens, UniProt P00519). The experiment in a line: Inhibition of BCR fused full length human recombinant N-terminal His-tagged ABL (2 to 1130 residues) expressed in baculovirus expression system using FL-peptide 2 substrate preincubated for 10 mins followed by substrate addition measured after 60 mins by mobility shift assay.
Data set [8] deals with K562. The experiment in a line: Antitumor activity against human K562 cells over expressing eIF4E xenografted in po dosed NOD-SCID mouse assessed as tumor growth inhibition administered qd through oral gavage for 14 days. The class given is functional, organism-based. A digest of the protocol: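 Female SCID mice, 7-10 weeks old, received 1 x 10^7 K562 eIF4E-overexpressing cells subcutaneously. At tumor volumes of 75-245 mm³ (w²×l/2) mice were randomized and gavaged once daily for 14 days at 10 mL/kg.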

Data set [9] addresses MAP kinase-interacting serine/threonine-protein kinase 1 (Homo sapiens, UniProt Q9BUB5). Briefly: Inhibition of N-terminal GST-tagged MNK1 kinase domain (37 to 341 residues) (unknown origin) expressed in Escherichia coli BL21(DE3) cells using JH3 peptide substrate preincubated for 10 mins followed by substrate addition measured after 60 mins by mobility shift assay.
Data set [10] concerns the target Proto-oncogene tyrosine-protein kinase receptor Ret (Homo sapiens, UniProt P07949). Briefly: Inhibition of human recombinant RET expressed in sf21 cells using Poly(Glu:Tyr) as substrate in presence of [gamma32P]ATP.
Data set [11] can be described thus: Antiproliferative activity against human BV173 cells after 48 hrs by Cell-Titer-Glo luminescent cell viability assay. It is filed as functional. The settings on record: BV-173, 48 h. The essentials: as §1
Data set [12] in a line: Clearance in CD1 mouse at 5 mg/kg, iv. The settings on record: in vivo. It is filed as ADME, organism-based.
The target in data set [13] is Vascular endothelial growth factor receptor 2 (Homo sapiens, UniProt P35968). The experiment in a line: Inhibition of human recombinant VEGFR2 expressed in sf21 cells at 1 uM using Poly(Glu:Tyr) as substrate in presence of [gamma32P]ATP.
Chain of Vascular endothelial growth factor receptor 2 (P35968 whole entry): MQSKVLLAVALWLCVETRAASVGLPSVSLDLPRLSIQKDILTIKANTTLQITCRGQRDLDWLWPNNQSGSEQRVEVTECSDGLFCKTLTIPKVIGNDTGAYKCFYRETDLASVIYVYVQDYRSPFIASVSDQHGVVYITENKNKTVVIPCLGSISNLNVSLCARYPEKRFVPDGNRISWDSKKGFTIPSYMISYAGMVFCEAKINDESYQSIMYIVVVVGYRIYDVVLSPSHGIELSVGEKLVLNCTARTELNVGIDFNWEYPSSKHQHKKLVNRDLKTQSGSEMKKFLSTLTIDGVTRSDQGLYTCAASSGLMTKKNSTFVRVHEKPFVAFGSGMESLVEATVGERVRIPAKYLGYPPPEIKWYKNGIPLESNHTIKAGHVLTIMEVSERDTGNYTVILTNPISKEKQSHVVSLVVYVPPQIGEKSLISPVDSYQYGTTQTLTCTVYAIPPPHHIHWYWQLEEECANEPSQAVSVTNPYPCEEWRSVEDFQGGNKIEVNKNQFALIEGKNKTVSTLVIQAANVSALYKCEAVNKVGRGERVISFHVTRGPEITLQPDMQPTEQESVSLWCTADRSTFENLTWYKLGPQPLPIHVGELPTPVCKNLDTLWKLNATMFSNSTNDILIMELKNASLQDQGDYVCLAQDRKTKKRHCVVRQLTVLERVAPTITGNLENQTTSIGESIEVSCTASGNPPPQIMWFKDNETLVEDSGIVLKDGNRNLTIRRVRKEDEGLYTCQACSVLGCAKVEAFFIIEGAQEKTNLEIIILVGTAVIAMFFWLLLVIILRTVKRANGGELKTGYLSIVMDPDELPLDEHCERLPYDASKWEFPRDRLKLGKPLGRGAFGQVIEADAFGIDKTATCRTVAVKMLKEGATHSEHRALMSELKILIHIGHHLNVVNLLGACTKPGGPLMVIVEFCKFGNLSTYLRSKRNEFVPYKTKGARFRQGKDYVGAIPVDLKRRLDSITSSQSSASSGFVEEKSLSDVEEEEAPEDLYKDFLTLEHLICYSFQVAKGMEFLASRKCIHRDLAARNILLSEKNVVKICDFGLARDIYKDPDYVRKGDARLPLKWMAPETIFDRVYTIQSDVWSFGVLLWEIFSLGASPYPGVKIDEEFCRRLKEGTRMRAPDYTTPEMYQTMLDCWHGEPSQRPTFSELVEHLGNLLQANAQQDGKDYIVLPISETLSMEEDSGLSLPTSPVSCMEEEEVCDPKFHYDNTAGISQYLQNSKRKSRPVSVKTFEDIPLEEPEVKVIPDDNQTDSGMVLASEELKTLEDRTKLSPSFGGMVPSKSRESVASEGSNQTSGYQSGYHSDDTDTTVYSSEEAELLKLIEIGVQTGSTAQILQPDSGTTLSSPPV
The target in data set [14] is MAP kinase-interacting serine/threonine-protein kinase 1/2 (Homo sapiens, UniProt Q9HBH9+Q9BUB5). The experiment in a line: Inhibition of MNK1/MNK2 in human HeLa cells assessed as reduction in phosphorylation of eIF4E at Ser209 after 2 hrs by AlphaScreen SureFire assay. The class given is cell-based. A digest of the protocol: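 HeLa cells were grown in DMEM with 10% FBS and penicillin/streptomycin, seeded at 30,000 per well and left 24 h. They were then exposed to serially diluted compound in serum-free DMEM for 2 h at 37 °C and lysed with shaking for 20 min. Phospho-eIF4E Ser209 was read by AlphaScreen SureFire with 2 h acceptor and 2 h donor steps at room temperature. Dose response was run in triplicate.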
For orientation: Alpha assays give light when donor and acceptor beads are brought close together.

Data set [15] deals with T1, Receptor-type tyrosine-protein kinase FLT3 (Homo sapiens, UniProt P36888).
T1 sequence (P36888 whole entry): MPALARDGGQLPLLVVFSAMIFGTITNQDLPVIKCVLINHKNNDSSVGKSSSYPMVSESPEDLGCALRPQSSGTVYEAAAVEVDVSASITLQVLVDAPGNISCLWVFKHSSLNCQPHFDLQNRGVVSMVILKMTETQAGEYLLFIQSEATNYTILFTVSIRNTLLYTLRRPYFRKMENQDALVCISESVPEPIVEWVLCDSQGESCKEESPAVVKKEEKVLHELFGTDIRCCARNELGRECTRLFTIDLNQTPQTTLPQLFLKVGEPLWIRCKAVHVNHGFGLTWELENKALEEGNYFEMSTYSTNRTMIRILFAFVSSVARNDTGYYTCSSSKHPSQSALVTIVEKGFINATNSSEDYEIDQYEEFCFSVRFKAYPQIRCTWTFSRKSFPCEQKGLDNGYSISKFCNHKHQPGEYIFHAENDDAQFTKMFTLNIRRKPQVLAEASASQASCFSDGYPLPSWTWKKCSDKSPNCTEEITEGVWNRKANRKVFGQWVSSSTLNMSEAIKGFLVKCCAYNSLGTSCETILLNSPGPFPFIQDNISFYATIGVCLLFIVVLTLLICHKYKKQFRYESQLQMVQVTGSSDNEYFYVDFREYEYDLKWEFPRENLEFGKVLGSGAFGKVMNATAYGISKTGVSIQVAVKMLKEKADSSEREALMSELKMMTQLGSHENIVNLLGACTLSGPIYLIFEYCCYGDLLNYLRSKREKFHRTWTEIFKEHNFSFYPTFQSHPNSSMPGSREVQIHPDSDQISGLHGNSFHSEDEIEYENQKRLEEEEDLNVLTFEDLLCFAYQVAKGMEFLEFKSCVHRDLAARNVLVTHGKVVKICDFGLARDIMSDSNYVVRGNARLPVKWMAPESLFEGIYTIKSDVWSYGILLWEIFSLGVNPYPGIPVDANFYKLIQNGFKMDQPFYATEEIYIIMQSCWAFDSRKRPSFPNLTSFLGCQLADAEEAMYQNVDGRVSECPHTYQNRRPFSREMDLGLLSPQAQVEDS
Briefly: Inhibition of human recombinant FLT3 expressed in sf21 cells using Poly(Glu:Tyr) as substrate in presence of [gamma32P]ATP.

The nature of data set [16]: Thermodynamic solubility in pH 7 pION buffer at 500 uM incubated for 18 hrs by UV-spectrophotometry. The class given is physicochemical. The settings on record: read-out: Therm_solubility.
Data set [17] has as its target Platelet-derived growth factor receptor beta (Homo sapiens, UniProt P09619). The experiment in a line: Inhibition of human recombinant PDGFRbeta expressed in sf21 cells at 1 uM using Poly(Glu:Tyr) as substrate in presence of [gamma32P]ATP.
Data set [18] can be described thus: Half life in CD1 mouse at 5 mg/kg, iv. It is filed as ADME, organism-based. The settings on record: in vivo.
Data set [19] is described as follows: Antiproliferative activity against human JURL-MK1 cells after 48 hrs by Cell-Titer-Glo luminescent cell viability assay. The class given is functional. The settings on record: JURL-MK1, 48 h.

Values after ≈ are worked out from the molar mass of the structure shown.

Chain of Fibroblast growth factor receptor 2 (P21802 whole entry): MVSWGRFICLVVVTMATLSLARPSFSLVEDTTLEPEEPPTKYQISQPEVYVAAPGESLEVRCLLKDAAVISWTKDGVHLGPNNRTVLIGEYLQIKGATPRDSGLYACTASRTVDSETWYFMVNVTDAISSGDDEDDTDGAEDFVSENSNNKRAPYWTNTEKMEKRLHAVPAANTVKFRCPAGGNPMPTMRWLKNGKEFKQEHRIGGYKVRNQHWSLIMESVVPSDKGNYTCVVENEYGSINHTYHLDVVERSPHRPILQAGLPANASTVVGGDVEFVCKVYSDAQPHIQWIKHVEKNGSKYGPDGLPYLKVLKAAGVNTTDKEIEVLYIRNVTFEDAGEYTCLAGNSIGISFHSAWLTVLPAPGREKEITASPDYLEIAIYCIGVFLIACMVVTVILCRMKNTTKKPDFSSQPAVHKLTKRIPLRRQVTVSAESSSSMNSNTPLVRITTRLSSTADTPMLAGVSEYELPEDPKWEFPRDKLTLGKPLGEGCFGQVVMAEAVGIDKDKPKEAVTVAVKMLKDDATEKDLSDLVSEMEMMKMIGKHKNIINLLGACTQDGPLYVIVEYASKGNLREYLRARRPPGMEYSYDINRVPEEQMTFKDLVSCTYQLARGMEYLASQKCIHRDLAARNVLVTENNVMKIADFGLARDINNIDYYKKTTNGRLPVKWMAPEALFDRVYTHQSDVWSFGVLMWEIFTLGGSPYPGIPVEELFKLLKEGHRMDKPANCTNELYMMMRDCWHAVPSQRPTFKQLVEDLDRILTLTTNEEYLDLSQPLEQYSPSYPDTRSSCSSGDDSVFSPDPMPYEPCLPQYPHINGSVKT
Chain of Cytochrome P450 3A4 (P08684 whole entry): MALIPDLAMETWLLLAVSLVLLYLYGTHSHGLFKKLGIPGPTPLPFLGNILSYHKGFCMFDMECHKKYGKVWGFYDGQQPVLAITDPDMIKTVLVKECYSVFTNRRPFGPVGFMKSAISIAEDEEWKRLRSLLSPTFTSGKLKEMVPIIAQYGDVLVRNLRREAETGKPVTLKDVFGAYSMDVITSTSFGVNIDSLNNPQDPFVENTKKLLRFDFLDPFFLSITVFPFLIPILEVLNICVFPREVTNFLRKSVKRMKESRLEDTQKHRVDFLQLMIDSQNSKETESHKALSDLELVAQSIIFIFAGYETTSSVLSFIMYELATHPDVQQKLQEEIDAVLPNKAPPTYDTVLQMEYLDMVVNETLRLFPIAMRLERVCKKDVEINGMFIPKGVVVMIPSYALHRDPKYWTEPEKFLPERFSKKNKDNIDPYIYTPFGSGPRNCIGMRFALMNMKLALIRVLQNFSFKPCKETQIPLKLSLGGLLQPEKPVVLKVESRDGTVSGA
Chain of Proto-oncogene tyrosine-protein kinase receptor Ret (P07949 whole entry): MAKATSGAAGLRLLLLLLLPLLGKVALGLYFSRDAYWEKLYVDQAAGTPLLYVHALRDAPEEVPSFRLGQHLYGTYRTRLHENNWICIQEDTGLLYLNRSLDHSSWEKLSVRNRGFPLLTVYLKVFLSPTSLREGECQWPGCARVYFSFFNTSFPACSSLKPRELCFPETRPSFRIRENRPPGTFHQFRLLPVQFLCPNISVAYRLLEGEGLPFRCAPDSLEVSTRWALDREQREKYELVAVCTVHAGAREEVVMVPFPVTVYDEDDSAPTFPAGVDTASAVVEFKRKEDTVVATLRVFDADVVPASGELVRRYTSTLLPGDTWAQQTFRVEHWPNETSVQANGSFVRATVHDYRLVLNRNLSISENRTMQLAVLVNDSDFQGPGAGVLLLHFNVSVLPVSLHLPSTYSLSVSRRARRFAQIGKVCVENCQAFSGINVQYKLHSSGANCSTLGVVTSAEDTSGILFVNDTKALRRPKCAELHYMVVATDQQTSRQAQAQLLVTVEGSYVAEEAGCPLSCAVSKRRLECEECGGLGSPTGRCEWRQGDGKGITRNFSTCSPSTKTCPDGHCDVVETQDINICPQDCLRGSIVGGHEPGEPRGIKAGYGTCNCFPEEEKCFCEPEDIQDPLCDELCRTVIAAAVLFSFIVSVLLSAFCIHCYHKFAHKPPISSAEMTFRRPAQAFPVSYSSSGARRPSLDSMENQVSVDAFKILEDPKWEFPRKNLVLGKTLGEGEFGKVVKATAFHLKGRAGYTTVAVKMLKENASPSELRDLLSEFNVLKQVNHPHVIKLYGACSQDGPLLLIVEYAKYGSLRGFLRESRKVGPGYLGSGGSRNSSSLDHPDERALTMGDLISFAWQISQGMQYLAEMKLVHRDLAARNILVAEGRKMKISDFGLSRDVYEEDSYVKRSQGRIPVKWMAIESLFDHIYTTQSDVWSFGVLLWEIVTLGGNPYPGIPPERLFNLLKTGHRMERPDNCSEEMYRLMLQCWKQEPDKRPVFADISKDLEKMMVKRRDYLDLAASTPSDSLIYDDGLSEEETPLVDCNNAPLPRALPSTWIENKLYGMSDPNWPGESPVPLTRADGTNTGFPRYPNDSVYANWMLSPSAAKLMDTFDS
Chain of MAP kinase-interacting serine/threonine-protein kinase 1 (Q9BUB5 whole entry, the tested form may be a part): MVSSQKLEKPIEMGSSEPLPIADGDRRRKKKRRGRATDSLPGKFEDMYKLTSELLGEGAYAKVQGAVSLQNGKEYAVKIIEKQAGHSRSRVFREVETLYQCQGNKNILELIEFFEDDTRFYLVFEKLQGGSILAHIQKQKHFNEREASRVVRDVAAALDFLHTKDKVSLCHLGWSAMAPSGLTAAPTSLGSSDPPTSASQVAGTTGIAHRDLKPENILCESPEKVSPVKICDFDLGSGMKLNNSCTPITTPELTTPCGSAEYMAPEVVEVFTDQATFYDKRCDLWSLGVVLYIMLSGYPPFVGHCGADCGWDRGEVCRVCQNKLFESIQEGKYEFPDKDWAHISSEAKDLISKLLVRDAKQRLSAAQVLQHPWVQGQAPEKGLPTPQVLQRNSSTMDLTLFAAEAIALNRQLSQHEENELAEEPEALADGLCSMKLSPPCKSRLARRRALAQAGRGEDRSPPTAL

By GI50 is commonly meant the concentration that inhibits growth by half. High values mean lower sensitivity of the cells, low ones greater sensitivity of the cells. In general, bioavailability refers to the share of a dose that reaches the circulation, judged against a reference dose that is usually intravenous. A high value points to good availability. As usually defined, the IC50 is the concentration needed to halve the response being measured. As usually defined, the clearance is the volume of plasma or blood freed of the substance per unit of time. Lower therefore signals a low capacity for elimination. For orientation: inhibition means how much of the control response was suppressed. One may read the half-life as the time in which the quantity being followed falls by half. Low values mean fast loss, high ones slow loss. `CCN1CCN(Cc2ccc(NC(=O)CNc3ccc(-c4ccc(NC(=O)C5CC5)nc4)cc3)cc2C(F)(F)F)CC1`: the 50% growth inhibitory concentration (GI50) with K562 [1] amounted to 0.051 µM; with K562 [2], 0.058 µM; in [11], 0.03 µM; in data set [19], 0.03 µM. This compound yielded a bioavailability in data set [3] of 80%. The IC50 at Cytochrome P450 3A4 was more than 30 µM; in data set [4] it was 0.93 µM; in data set [6] it was 0.888 µM; at Bcr/Abl fusion protein it was 0.089 µM; in [9] it was 2.52 µM; in data set [10], 0.007 µM. Besides, the concentration for half-maximal inhibition (IC50) was 0.18 µM in data set [14] and 0.02 µM in data set [15]. The solubility thermodynamic at 18 h, 500 µM was 0.128 mg/mL (≈ 220 µM) in [5] and 0.0001 mg/mL (≈ 0.172 µM) in data set [16]. For the same compound, the fraction unbound in [7] is 0.0008. For the same compound, in the data set on K562 [8], the TGI result was “Dose-dependent effect”. In addition, the clearance in data set [12] is 2.7 L/h/kg. For the same compound, the inhibition in [13] and in [17] was more than 99% each time. Besides, the half-life in data set [18] is 2.14 h.
Consider `CN1CCN(Cc2ccc(NC(=O)CNc3ccc(-c4ccc(NC(=O)C5CC5)nc4)cc3F)cc2C(F)(F)F)CC1`, for which the GI50 is 0.012 µM in the data set on K562 [1], 0.012 µM in the data set on K562 [2], 0.001 µM in data set [11] and 0.001 µM in [19]. Further, in data set [3], the bioavailability came to 31%. Besides, the IC50 on Cytochrome P450 3A4 was more than 30 µM; in [4] it was 0.272 µM; in data set [6] it was 1.51 µM; at Bcr/Abl fusion protein it was 0.01 µM; in [9], 0.2 µM; in data set [10], 0.001 µM. In addition, the IC50 in data set [14] was found to be 0.28 µM; in data set [15] it was 0.02 µM. Besides, the figures for the solubility thermodynamic at 18 h, 500 µM in data set [5] and in data set [16] were 0.183 mg/mL (≈ 313 µM) and 0.0038 mg/mL (≈ 6.5 µM), respectively. In addition, in [7], the fraction unbound was 0.0022. Moreover, the TGI entry with K562 [8] is “Dose-dependent effect”. Besides, the inhibition in data set [13] and in data set [17] was more than 99% in each case.
